# Test results taken from ChEMBL document CHEMBL3526077, “Prediction of human metabolism of FK3453 by aldehyde oxidase using chimeric mice transplanted with human or rat hepatocytes” (Drug Metab Dispos, 2012).
# Key:
# Mus musculus [1] = assay: Drug metabolism in plasma of chimeric mouse transplanted with human hepatocytes treated with FK3453 at 3 mg/kg, iv as single dose; assay type: ADME, organism-based, Hepatocyte; set-up: dose 3 mg/kg, route intravenous
# Method in brief: (§1)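 Pooled plasma from h-PXB or r-PXB mice after a 3 mg/kg i.v. dose was mixed with an equal volume of acetonitrile and centrifuged. Metabolites were profiled by C18 UPLC with ammonium formate/acetonitrile gradient, UV 254 nm, and Orbitrap MS/MS. Scored as detected or not detected.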
# [2] = Retention time of the compound by UV/mass spectrometry; assay type: physicochemical
# Method in brief: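 Retention time on Acquity BEH C18 column (1.7 µm, 2.1×100 mm). Mobile phase 5 mM ammonium formate with 5% acetonitrile against acetonitrile, at 0.2 mL/min. Gradient: 100:0 to 2.5 min, linear to 65:35 by 25 min, 10:90 to 27 min. Detection by UV at 254 nm and MS.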
# Mus musculus [3] = assay: Drug metabolism in plasma of chimeric mouse transplanted with rat hepatocytes treated with FK3453 at 3 mg/kg, iv as single dose; assay type: ADME, organism-based, Hepatocyte; set-up: dose 3 mg/kg, route intravenous; method in brief: as §1
structure (smiles),measurement,setting,value
CC(C)n1nc(-c2c(-c3ccccc3)nc(N)[nH]c2=O)ccc1=O,Drug metabolism,Mus musculus [1],metabolite_detected
same,Retention_time,[2],16.5 min
same,Drug metabolism,Mus musculus [3],metabolite_detected
